Measurements from different studies.
Lines come from different studies, so protocols differ.
Target: Vascular endothelial growth factor receptor 3 (FLT4, Homo sapiens, UniProt P35916)

`CN1CCN(C(=O)c2ccc(NC(=O)Nc3ccc(N(C)c4ccnc(Nc5ccc(CS(C)(=O)=O)cc5)n4)cc3)cc2)CC1` has a remaining binding of 2% (binding; competition with immobilised ligand; 1 µM).
With `C1=C/COCc2cc(ccc2OCCN2CCCC2)Nc2nccc(n2)-c2cccc(c2)COC/1` the remaining binding was 69% (binding; 0.1 µM).
With `CCCCC(=O)Nc1ccc(-c2ccc3ncn(CCC)c(=O)c3c2)cn1` the remaining binding was 100% (binding; competition with immobilised ligand; 0.5 µM).
The inhibition of `O=C1C=C(Nc2ccc(OCc3cn(Cc4ccc(Br)cc4)nn3)cc2)C(=O)c2ccccc21` is reported as 26% (enzyme activity; inhibitor; radiometric; 10 µM).
`C=CC(=O)N1CCC([C@@H]2CCNc3c(C(N)=O)c(-c4ccc(Oc5ccccc5)cc4)nn32)CC1` has an inhibition of 12% (cell-free assay; 1 µM).
For `COc1ccc2oc(-c3ccc4nc(N)oc4c3)c/c(=N\c3ccccc3NC(=O)CCN)c2c1`, the remaining binding was 105% (binding; 1 µM).
`CC#CC(=O)N1CCC[C@H]1c1nc(-c2ccc(C(=O)Nc3ccccn3)cc2)c2c(N)nccn12` gave an inhibition of 0% (enzyme activity; inhibitor; 1 µM).
For `COc1ccc2[nH]c3c4[nH]c5ccc(OC)cc5c4c4c(c3c2c1)C(=O)NC4=O`, the remaining binding was 71% (binding; competition with immobilised ligand; 1 µM).
